SENP1 inh: inhibitors of human SENP1 SUMO protease catalytic domain. Q9P0U3. recombinant SENP1 catalytic domain, CyPet-SUMO1-YPet FRET cleavage. inhibition, % at 10 µM. 360,000 tested, 0.21% active. AID 624204;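 active = inhibition at least 30% at 10 µM, raw YFP signal under a set limit, fluorescence ratio 0.5 to 1.5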;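 note: 0% = enzyme with DMSO and 100% = no enzyme wells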
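system = hSENP1 catalytic domain, recombinant | reagent = SFCypet-SUMO1-SFYpet substrate at 25 nM | doses = one dose per compound, 10 µM, 0.5% DMSO | incubation = enzyme reaction for 50 min at room temperature, dark | measured by = FRET, CFP and YFP emission | controls = no-enzyme low, enzyme-DMSO high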
CendR NRP1 mod: alters CendR peptide binding to human NRP-1 | O14786 | FAM-RPARPAR peptide binding to NRP-1, fluorescence polarization | inhibition, % at 25 µM | 360,000 tested, 0.85% active;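 active = inhibition or corrected inhibition above about 18%, plus a signal ratio from 0.5 to 1.5, limit read from the data, passing the limit was not always enough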
SENP8 block-1: SENP8 protease inhibition | Q96LD8 | purified SENP8, Z-RLRGG-aminoluciferin cleavage, luminescence | inhibition, % at 10 µM | 330,000 tested, 1.2% active | AID 2540; in the data active = inhibition above about 50%
Target sequence (Q96LD8 whole entry, looked up): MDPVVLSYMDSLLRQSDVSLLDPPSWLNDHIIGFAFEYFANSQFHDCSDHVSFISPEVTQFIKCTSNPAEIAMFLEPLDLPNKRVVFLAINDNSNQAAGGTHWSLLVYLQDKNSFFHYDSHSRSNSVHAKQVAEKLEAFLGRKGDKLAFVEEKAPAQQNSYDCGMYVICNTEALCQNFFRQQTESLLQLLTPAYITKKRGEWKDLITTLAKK
SENP6 block: inhibitors of human SENP6 protease | Recombinant SENP6 catalytic domain, aminoluciferin luminescence | AID 2599 | inhibition, % at 10 µM | Q9GZR1 | 330,000 tested, 1.8% active;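 active = inhibition above about 50% at the single tested dose, limit read from the data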;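 note: plate controls were DMSO wells with enzyme for no effect and DMSO wells lacking enzyme for full effect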
SENP7 block: blocks the human protease SENP7. recombinant SENP7, Z-RLRGG-aminoluciferin luminescence, 40 min. inhibition, % at 5 µM. Q9BQF6. 330,000 tested, 1.5% active;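 active = inhibition above about 50% at the single test dose, limit read from the data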;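 note: plate controls were DMSO with enzyme for no effect and no enzyme buffer wells for full effect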
Target sequence (Q9BQF6 706-1050 limits assumed): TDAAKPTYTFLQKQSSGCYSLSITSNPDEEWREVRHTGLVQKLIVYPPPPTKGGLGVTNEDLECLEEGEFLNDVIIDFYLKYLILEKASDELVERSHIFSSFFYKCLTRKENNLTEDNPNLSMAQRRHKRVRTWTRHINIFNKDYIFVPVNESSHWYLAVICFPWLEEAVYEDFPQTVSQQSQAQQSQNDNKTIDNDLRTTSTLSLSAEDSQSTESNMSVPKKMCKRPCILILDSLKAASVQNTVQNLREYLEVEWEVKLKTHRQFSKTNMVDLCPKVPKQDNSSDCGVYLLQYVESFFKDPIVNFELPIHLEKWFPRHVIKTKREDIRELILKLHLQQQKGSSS
SENP8 block-2: SENP8 (human) protease inhibition | Q96LD8 | recombinant SENP8, Nedd8 substrate fluorescence | inhibition, % at 20 µM | 360,000 tested, 0.64% active; in the data active = inhibition mostly above about 40%, no sharp cut-off; inactive = mostly below about 27%
Numbers without * were called inactive; i = inactive; x = no result given. This is a sample that favours compounds with a hit; in the whole collection about 3.3% have one here.

SMILES	SENP1 inh	CendR NRP1 mod	SENP8 block-1	SENP6 block	SENP7 block	SENP8 block-2
CN(C)CCN(C(=O)c1ccc2c(c1)OCCO2)c1nc2cc3c(cc2s1)OCO3	0	25*	-8	-3	4	-7
O=C(NCCc1ccccc1)c1ccc(Br)o1	0	24*	1	-15	-4	11
C[C@H]1CN([C@@H](C)CO)C(=O)CCCn2cc(nn2)CO[C@@H]1CN(C)C(=O)Nc1ccccc1F	-1	-9	x	x	x	7
Cc1ccc(S(=O)(=O)C(C#N)c2nc3ccccc3nc2N2CCCC2)cc1 (stereo unspecified)	-18	-55	77*	73*	42	i
CCOC(=O)C(C(=O)NCc1ccc(F)cc1)c1ncc(C(F)(F)F)cc1Cl (stereo unspecified)	0	25*	-7	-13	12	10
O=C1c2cc([N+](=O)[O-])ccc2-c2cc(Br)c(N=C(NO)C(F)(F)F)cc21	69*	-69	x	x	x	15
NC(=S)N/N=C/c1cc([N+](=O)[O-])ccc1OCCOc1ccccc1	0	25*	-4	-1	-3	16
Cc1[nH]n(-c2ccccc2)c(=O)c1/C=N/NC(=O)c1cccc([N+](=O)[O-])c1	0	-9	0	9	-1	52*
Cc1ccnc(NC(=O)c2ccc([N+](=O)[O-])s2)c1	-1	12	23	35	43	10
CC#CCN(Cc1ccco1)C(=O)c1ccc(OC2CCN(Cc3ccccn3)CC2)cc1	-8	-4	6	-9	-8	5
COC(=O)c1ccc(NC(=O)C(=O)c2c[nH]c3ccccc23)cc1	-2	6	-16	-2	21	-13
CCCCNS(=O)(=O)c1cccc(NC(=O)[C@H]2C[C@H](O)[C@@H](CO)O2)c1	0	23	x	x	x	16
CCCCOc1ccc(OCCCC)c2c1NC1(N2)C(=O)N(C(C)=O)c2ccccc21	45*	-3	-1	3	4	23
CCN(CC(=O)NCc1cccs1)C(=O)c1ccc(S(=O)(=O)N(C)C)cc1	0	0	-1	-28	2	9
C[C@H](NC(=O)c1[nH]cnc1C(=O)Nc1ccccc1)c1ccccc1	1	26*	4	-2	-7	15
C[C@@H]1CN([C@H](C)CO)C(=O)CCCn2cc(nn2)CO[C@H]1CN(C)C(=O)c1ccncc1	1	-2	x	x	x	28
Cn1c(CCNC(=O)OC(C)(C)C)n[nH]c1=S	-1	-4	6	-6	3	18
COc1cccc(C(C(=O)NCc2ccccc2)N2CCN(C(=O)C3CCCO3)CC2)c1OC (stereo unspecified)	2	-9	x	x	x	28
O=C(O)c1ccc(-c2cccc([N+](=O)[O-])c2)o1	-2	-6	-9	-10	-8	31
CCN(CC(=O)NCc1cccs1)C(=O)c1ccc(S(=O)(=O)N(C)c2ccccc2)cc1	3	21*	-2	2	6	6
O=C(N/N=C/c1ccc2c(c1)OCO2)c1cccc2ccccc12	0	30*	1	-10	1	-30
O=c1c(/C=N/OCc2ccc(Cl)cc2Cl)c[nH]n1-c1cccc(Cl)n1	3	7	-9	4	-8	9
COC(=O)/C=C1\OCc2ccc(C)cc21	-1	17	x	x	x	14
Cc1ccc(Nc2nc3c([nH]2)c(=O)n(C)c(=O)n3C)cc1	0	-3	1	-21	2	-1
Cc1c(C(=O)O/N=C(\N)c2ccccn2)cccc1[N+](=O)[O-]	3	-3	78*	79*	85*	6
SMILES	SENP1 inh	CendR NRP1 mod	SENP8 block-1	SENP6 block	SENP7 block	SENP8 block-2
Cc1cccc(NC(=O)Nc2cnccn2)c1C	2	20*	-7	-14	4	-28
CC1(C)CC2(CCO1)OC(=O)CC2C(=O)Nc1ccc(Br)cc1 (stereo unspecified)	4	3	3	3	2	26
CC(C)CN(C(=O)CN(C)CC(=O)Nc1ccccc1C#N)c1c(N)n(CC(C)C)c(=O)[nH]c1=O	0	1	0	-4	4	2
Clc1ccc(/C=N/Nc2nnc(Cl)c3ccccc23)cc1	0	15	-8	-20	22	14
CC(C)(C)c1ccc(/C=N/Nc2cccc(C(=O)O)c2)cc1	0	-7	27	10	-3	-18
COc1cc(/C=N/Nc2cccc3cccnc23)cc(OC)c1O	-59	-11	-3	10	-5	-46
CCc1cc2c(=O)c(-c3nc(C)cs3)coc2cc1O	-8	10	38	66*	77*	-16
CCc1nc(Nc2cc(OC)ccc2OC)c2oc3ccccc3c2n1	-2	25*	2	-13	-2	-297
Cc1noc(C)c1COc1cccc(C(=O)Nc2ccccc2N2CCOCC2)c1	0	9	-2	-5	-4	12
CCc1cc(C(=O)Nc2ccc(OC)nc2)sc1C	-4	24*	-10	-15	-5	7
COc1ccc(Cl)cc1NC(=O)c1cccc(-n2cnnn2)c1	2	22*	-3	-9	-5	6
COc1cccc(OCC(=O)NNC(=S)Nc2ccc(Cl)cc2Cl)c1	4	24*	-5	-15	5	18
O=C(Cn1cc(SCc2ccccc2Cl)c2ccccc21)N1CCOCC1	0	2	43	75*	40	11
O=C(NN1C(=O)/C(=C\c2ccc(O)c([N+](=O)[O-])c2)SC1=S)c1ccccc1Cl	33*	-192	-9	-11	2	68*
Cc1ccc(NS(=O)(=O)c2cc([N+](=O)[O-])ccc2NNC(=S)Nc2cc(C)ccc2C)c(C)c1	62*	-51	-1	8	5	33
COc1cc(OC)c(C(=O)/C=C/c2ccccc2)c(O)c1O	2	-22	-9	-9	0	45*
O=C(CNC(=O)c1ccccc1)N/N=C/C=C/c1ccccc1	2	11	8	10	1	4
O=C(Nc1nccs1)c1cc2c(s1)-c1ccccc1OC2	-95	-2	-16	-10	16	-431
O=C(O)c1cc(-c2ccc(O)cc2)nc2ccccc12	x	x	3	9	-1	x

Screens: PubChem, Sanford-Burnham Center for Chemical Genomics
